Results pooled from the literature.
Target: Dual specificity protein kinase CLK4 (CLK4, Homo sapiens, UniProt Q9HAZ1)

Structure (SMILES)	assay	conditions	quantity	value
O=C1Nc2ccc(Cl)cc2C1=Cc1cc(Cl)c(O)c(Cl)c1	cell-free assay	0.5 µM	remaining signal	60.7%
Cc1cnc(NC2CCOCC2)nc1-n1cnc(C(=O)NC(CN)c2cc(F)cc(Cl)c2)c1 (stereo not drawn)	enzyme activity, inhibitor, radiometric	1 µM	remaining activity	63%
CCCCN(CCCC)C(=O)CN1C[C@@H](c2cc(OC)c3c(c2)OCO3)[C@H](C(=O)O)[C@H]1CC(C)(C)CCC	cell-free assay, competition with immobilised ligand	1 µM	remaining binding	72.4%
Oc1ccc(-c2nc(-c3ccncc3)c(-c3ccc(F)cc3)[nH]2)cc1	cell-free assay	0.5 µM	remaining signal	106%
CS(=O)(=O)Nc1cccc(-c2csc(NC(=O)CSc3nc4nccnc4c(=O)n3CCc3ccccc3)n2)c1	enzyme activity, inhibitor	10 µM	inhibition	14%
COc1cccc(CNC(=O)c2nc3scc(COCc4ccc(C(=O)O)cc4)c3c(=O)[nH]2)c1	cell-free assay, competition with immobilised ligand	1 µM	remaining binding	94.4%
Cn1cncc1C1=CN(c2ncnc3[nH]cnc23)CCS1	enzyme activity, inhibitor, radiometric	50 nM	inhibition	27.1%
CCCOc1ccc([C@@H]2[C@@H](C(=O)O)[C@H](c3ccc4c(c3)OCO4)CN2CC(=O)Nc2c(CC)cccc2CC)cc1	cell-free assay, competition with immobilised ligand	1 µM	remaining binding	89%
CC(C)(O)[C@H]1CC[C@H](Nc2ccc3ncc(-c4cccc(C(F)(F)F)c4)n3n2)CC1	enzyme activity, inhibitor	1 µM	remaining activity	21.3%
O=C1NC(=O)c2cc(Nc3ccc(F)cc3)c(Nc3ccc(F)cc3)cc21	cell-free assay	0.5 µM	remaining signal	88.6%
O=C(NC[C@@H]1[C@H]2CN(C(=O)OCc3cc(C(F)(F)F)cc(C(F)(F)F)c3)C[C@@H]12)c1ccc2[nH]nnc2c1	cell-free assay, competition with immobilised ligand	1 µM	remaining binding	98%
Cc1sc(C(=O)NC2COC2)cc1-n1cc(NC(=O)Nc2c(F)cccc2Cl)cn1	enzyme activity, inhibitor	10 µM	remaining activity	102%
CC(=O)Nc1c(C(C)=O)c(=O)n(C)c2nc(-c3ccc(Cl)cc3Cl)c(-c3ccc(Cl)cc3)cc12	cell-free assay, competition with immobilised ligand	1 µM	remaining binding	100%
CCN(CC)CCNC(=O)c1c(C)[nH]c(/C=C2\C(=O)Nc3ccc(F)cc32)c1C	cell-free assay	0.5 µM	remaining signal	26.3%
Cn1cnc(Br)c1C1=CN(c2ncnc3[nH]cnc23)CCS1	enzyme activity, inhibitor, radiometric	50 nM	inhibition	24%
CC(C)(C)c1nc(-c2cccc(NS(=O)(=O)c3c(F)cccc3F)c2F)c(-c2ccnc(N)n2)s1	enzyme activity, inhibitor, radiometric	1 µM	remaining activity	74%
COc1cc(Cl)c(C(=O)N[C@@H](CN[C@H]2CC[C@@H](N)CC2)Cc2ccc(C#N)cc2)cc1-c1ccc(CN[C@H](C)c2ccc(C)cc2)o1	enzyme activity, inhibitor	1 µM	remaining activity	103%
CNC(=O)c1cc(Oc2ccc(NC(=O)Nc3ccc(Cl)c(C(F)(F)F)c3)cc2)ccn1	cell-free assay	0.5 µM	remaining signal	95.2%
CCOCCn1cc(C(=O)Nc2ccc(-n3nc(-c4cccnc4)cc3C(F)(F)F)cn2)ccc1=O	cell-free assay, competition with immobilised ligand	1 µM	remaining binding	100%
COc1cc(-c2cc(-c3ccc(N4CCNCC4)cc3)cnc2C)cc(OC)c1OC	enzyme activity, inhibitor	1 µM	inhibition	7%
Nc1ncnc2occ(-c3ccc(NC(=O)Nc4cc(C(F)(F)F)ccc4F)cc3)c12	cell-free assay, inhibitor	20 µM	remaining signal	5.8%
